Assay results: PubChem BioAssay AID652138 (The Scripps Research Institute Molecular Screening Center, 2013)
The source made the active and inactive calls.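 How the source made its calls: active means IC50 at or below 10 µM, the dose giving half-maximal inhibition of the luminescence signal; inactive means IC50 above 10 µM.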

Biological target: Perilipin-5 (Homo sapiens) + 1-acylglycerol-3-phosphate O-acyltransferase ABHD5 (Homo sapiens) (UniProt Q00G26+Q8WTS1)
Assay: ABHD5-PLIN5 binding inhibitors, late-stage follow-up, biochemical, luminescence, dose response, round 3 (AID 652138)
Details: split G. princeps luciferase complementation, 4 h
Method in brief: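 System: split Gaussia princeps luciferase complementation, LucC-tagged ABHD5 with LucN-tagged MLDP; Times: 4 h interaction at 25 °C, then 30 min substrate; Benchmarks: DMSO as low control, 25 µM trans-chalcone as high control; Dosing: 10 points, 1:3 steps, up to 40 µM; Technique: coelenterazine luminescence.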

Chain of Perilipin-5 (Homo sapiens) + 1-acylglycerol-3-phosphate O-acyltransferase ABHD5 (Homo sapiens) (Q00G26 whole entry, looked up): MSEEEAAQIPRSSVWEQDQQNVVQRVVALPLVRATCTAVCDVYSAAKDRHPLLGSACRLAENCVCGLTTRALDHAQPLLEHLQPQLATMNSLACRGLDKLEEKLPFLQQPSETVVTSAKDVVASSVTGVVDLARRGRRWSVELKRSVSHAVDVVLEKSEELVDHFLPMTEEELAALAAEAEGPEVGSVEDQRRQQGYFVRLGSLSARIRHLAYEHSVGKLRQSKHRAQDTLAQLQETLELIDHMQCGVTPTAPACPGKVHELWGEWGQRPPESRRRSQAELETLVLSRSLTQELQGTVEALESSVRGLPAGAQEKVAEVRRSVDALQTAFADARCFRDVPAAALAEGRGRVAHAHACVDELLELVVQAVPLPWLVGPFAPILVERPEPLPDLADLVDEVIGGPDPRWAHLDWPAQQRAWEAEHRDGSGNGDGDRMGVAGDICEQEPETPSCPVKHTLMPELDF
Chain of Perilipin-5 (Homo sapiens) + 1-acylglycerol-3-phosphate O-acyltransferase ABHD5 (Homo sapiens) (Q8WTS1 whole entry, looked up): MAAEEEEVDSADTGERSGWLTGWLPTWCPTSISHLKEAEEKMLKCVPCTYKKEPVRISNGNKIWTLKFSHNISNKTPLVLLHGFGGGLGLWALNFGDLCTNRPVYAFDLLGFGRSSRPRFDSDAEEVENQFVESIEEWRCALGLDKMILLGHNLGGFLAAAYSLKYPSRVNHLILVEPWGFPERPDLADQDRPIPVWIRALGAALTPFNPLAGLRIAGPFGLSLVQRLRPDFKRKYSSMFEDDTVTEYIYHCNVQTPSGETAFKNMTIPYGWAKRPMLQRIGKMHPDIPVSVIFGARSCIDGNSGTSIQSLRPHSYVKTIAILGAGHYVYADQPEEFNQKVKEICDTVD

SMILES	IC50
Cc1ccc2c(CC(=O)N3CCN(S(=O)(=O)c4ccc5c(c4)OCCO5)CC3)coc2c1	inactive
CN1C(=O)c2ccccc2Sc2ccc(NC(=O)NCCCc3ccccc3)cc21	4.04 µM
CCCCCNC(=O)Nc1ccc2c(c1)N(C)C(=O)c1ccccc1S2	3.32 µM
CCCCCCCNC(=O)Nc1ccc2c(c1)N(C)C(=O)c1ccccc1S2	7.78 µM
CCCCCCNC(=O)Nc1ccc2c(c1)N(C)C(=O)c1ccccc1S2	4.71 µM
CCCCNC(=O)Nc1ccc2c(c1)N(C)C(=O)c1ccccc1S2	inactive
